Only some compounds are listed: those with a hit (about 9.6% of all), similar ones and a draw of the others.
L major viab: Leishmania major promastigote growth inhibition, primary screen. Leishmania major promastigotes, resazurin fluorescence viability. inhibition, % at 10 µM. hit rate 9% among 200,000; in the data active = inhibition above about 50%;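 note: promastigotes grown with compound for 44 hours at 28 °C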
HCT116 PTEN-null: growth suppression of PTEN-null HCT116, primary screen, cell-based, CellTiter-Glo. HCT116 PTEN-null viability, 60 h; stronger effect = lower value. viability, % at 10 µM. hit rate 1.2% among 140,000;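 active = viability at or below a set limit, 4 SD under the median of all tested compounds, cut at about 3.7% in these data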;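 note: PTEN knockout HCT116 line with beta catenin targeted HCT116 as companion control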
PMI activator: activators of human PMI, primary screen, biochemical, fluorescence intensity, near-Km mannose 6-phosphate; Mannose-6-phosphate isomerase (Homo sapiens), P34949; purified human PMI, coupled resazurin fluorescence, 20 min; stronger effect = higher value; 1 = vehicle control, 0 substrate-free wells; activation factor at 20 µM; hit rate 0.005% among 190,000; AID 1214, 2008;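 active = activation factor of 2 or more at 20 µM, relative to plate controls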
Target sequence (P34949 whole entry, looked up): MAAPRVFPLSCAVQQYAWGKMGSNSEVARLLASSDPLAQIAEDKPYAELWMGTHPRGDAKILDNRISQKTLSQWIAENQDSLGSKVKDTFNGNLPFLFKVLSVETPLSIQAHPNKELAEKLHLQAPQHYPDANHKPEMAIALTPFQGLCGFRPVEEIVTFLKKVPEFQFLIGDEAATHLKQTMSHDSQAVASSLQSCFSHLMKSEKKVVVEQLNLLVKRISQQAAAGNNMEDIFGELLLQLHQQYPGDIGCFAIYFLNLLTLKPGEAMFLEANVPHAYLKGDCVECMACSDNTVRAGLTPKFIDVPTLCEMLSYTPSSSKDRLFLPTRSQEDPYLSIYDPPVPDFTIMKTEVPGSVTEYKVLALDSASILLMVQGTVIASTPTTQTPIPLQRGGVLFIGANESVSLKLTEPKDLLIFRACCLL
PMI act satM6P: human PMI activators, high substrate, primary screen, biochemical, fluorescence intensity, near-saturating mannose 6-phosphate. Mannose-6-phosphate isomerase (Homo sapiens), P34949. coupled PMI enzyme assay, resazurin fluorescence, 20 min; stronger effect = higher value; 1 = untreated enzyme, 0 = substrate-free blank. activation factor at 20 µM. hit rate 0.34% among 190,000. AID 1216, 2008;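 active = activation factor of 2 or more at 20 µM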
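test system = human PMI in coupled enzyme assay | medium = HEPES-buffered pH 7.4 with magnesium and detergent | also added = 1.0 mM mannose-6-phosphate substrate with 0.22 mM NADP+ | compound = 20 µM single dose | times = 20 min incubation at room temperature | measured by = resorufin fluorescence (Ex 544/Em 590 nm) from resazurin via diaphorase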
HCT116 bCat-KO: primary screen for growth suppressors in beta-catenin knockout HCT116 cells (colon tumor, human); hit rate 1.5% among 140,000; HCT116 beta-catenin knockout viability, CellTiter-Glo, 60 h; stronger effect = lower value; AID 818, 2007; viability, % at 10 µM;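 active = viability at or under a set limit, the compound median less 4 SD, cut at about 6% in these data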;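 note: 0% = Hyamine 1622 control at 20 µM and 100% = untreated cell control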
* marks the source's active call; other numbers are inactive results; . = not tested or not shown.

SMILES | L major viab | HCT116 PTEN-null | PMI activator | PMI act satM6P | HCT116 bCat-KO
CC1=NCCN1S(=O)(=O)c1ccccc1[N+](=O)[O-] | 0 | . | 1 | 0.9 | .
CCOC(=O)C1=C(C(C)=O)C(c2cccnc2)C(C#N)=C(N)O1 (stereo not given) | 1 | 86 | 1 | 1.1 | 89
Cc1cccc(OC2CCN(Cc3c(C(=O)N4CCCC4)nc4ccccn34)CC2)c1 | 99* | . | 0.8 | 0.9 | .
CNc1oc(Cc2cccc3ccccc23)nc1C#N | 2 | 114 | 0.9 | 0.9 | 101
CCOc1ccc(NC(=S)N(CC)Cc2ccccc2)cc1 | -2 | . | 1 | 1 | .
CCOCCCNCc1ccc(OCc2ccccc2Cl)cc1 | 100* | 56 | 1 | 0.9 | 58
Cc1nnc(SCC(=O)NNC(=O)C(C)C)[nH]c1=O | -5 | 94 | 0.9 | 0.9 | 94
O=C(Oc1ccc(Nc2ncnc3ccccc23)cc1)c1cccnc1 | 1 | . | 1.1 | 1.1 | .
O=C(Nc1nc(-c2ccccn2)cs1)C1CC(=O)N(c2ccc3c(c2)OCCO3)C1 (stereo not given) | 100* | 20 | 0.8 | 0.8 | 25
Cc1ccc(CSC(Nc2ccc(F)cc2)=C(C#N)C#N)cc1 | 58* | 7 | 0.8 | 0.9 | 9
CCNC(=O)NC(=O)C(C)OC(=O)CCCSc1nc2ccccc2s1 (stereo not given) | 64* | 96 | 1.1 | 1.1 | 94
O=C(CSCc1c(F)cccc1Cl)NCc1cccnc1 | 32 | 95 | 1 | 1.1 | 103
Cc1ccc(C)c(OCCOCCN2CC(C)OC(C)C2)c1C (stereo not given) | 91* | 80 | 1 | 1.1 | 76
Cc1nc(NC(=O)c2ccc(OCC(C)C)cc2)sc1Cc1ccc2c(c1)OCO2 | 30 | . | 0.9 | 0.9 | .
CC(C)COc1ccc(Cc2cnc(N)nc2N)cc1 | 72* | 81 | 1 | 1 | 69
Clc1ccc(-c2nc(/C=N/N3CCOCC3)c3ccccn23)cc1 | 8 | . | 0.8 | 0.7 | .
O=C(O)CCC(=O)Nc1ccc(Cc2ccc(NC(=O)CCC(=O)O)c(O)c2)cc1O | -6 | 103 | 1.1 | 1.1 | 92
O=C1CSC(c2c(F)cccc2Cl)N1c1cccc(F)c1 (stereo not given) | 88* | 90 | 1 | 1.1 | 95
COc1ccc(/C=C/C(=O)c2cc(F)ccc2OC(=O)c2ccccc2)cc1OC | 100* | . | . | . | .
C/C(Cn1nc([N+](=O)[O-])cc1C)=N\NC(=O)COc1c(Cl)cc(Cl)cc1Cl | 19 | 93 | 1 | 1 | 79
COc1ccc(C(c2nnnn2C2CCCC2)N2CCC(C(N)=O)CC2)c(OC)c1 (stereo not given) | -7 | 90 | 1.1 | 1 | 96
COc1ccc(Cn2c(SCc3ccc(C)cc3)nc3cc(OC)c(OC)cc3c2=N)cc1Cl | 100* | 1.2* | 0.9 | 1 | 1.2*
COc1ccc(-n2nc([N+](=O)[O-])c(=NCCc3ccc(C)cc3)n2O)cc1 | 80* | . | 1 | 1 | .
O=C(Cc1ccccc1)NCC(=O)OCc1ccc([N+](=O)[O-])cc1 | -7 | 92 | 1 | 1 | 110
Fc1ccccc1/C=C1\CCCC2=C1NC(=S)NC2c1ccccc1F (stereo not given) | 18 | . | 1.7 | 2.2* | .
SMILES | L major viab | HCT116 PTEN-null | PMI activator | PMI act satM6P | HCT116 bCat-KO
c1ccc(Cn2c(CNc3nc4ccccc4n3CCN3CCCCC3)nc3ccccc32)cc1 | 100* | 33 | 1 | 1 | 35
COc1cccc(C2SCC(=O)N2c2ccc(Br)cc2)c1OC (stereo not given) | 33 | 91 | 1.7 | 2.2* | 82
CCn1c(=S)sc2c(=O)n(-c3ccccc3)c(SC)nc21 | 87* | 65 | 0.9 | 0.9 | 68
CC(=O)Oc1ccc2ccccc2c1C(NC(=O)C(C)C)c1cccc([N+](=O)[O-])c1 (stereo not given) | 99* | 63 | 1.1 | 1.1 | 72
CC(C)NCCCCOc1cccc(Br)c1 | 99* | 98 | 1 | 1 | 90
O=C(O)/C=C/c1cnc2ccccc2c1 | -2 | . | 1 | 0.8 | .
O=C(COc1ccc(/C=N/NC(=O)c2cc3ccccc3o2)cc1Br)Nc1ccccc1 | -1 | 3.5* | 1.2 | 1.1 | 1.8*
CC(/C=N/n1c(-c2ccc(Cl)cc2)n[nH]c1=S)=C\c1ccco1 | -8 | 95 | 0.7 | 0.7 | 92
CCSc1nnc2c(n1)[nH]c1c(C)cccc12 | 32 | 59 | 0.9 | 0.8 | 56
COc1cccc(NC(=O)C23CCC(C)(C(=O)O2)C3(C)C)c1 (stereo not given) | -3 | 92 | 1 | 1 | 90
COC(=O)c1ccc(-c2noc(CN3C[C@H]4CC[C@H]3C4)n2)cc1 | 98* | . | 1 | 1 | .
O=C(c1cnn2c(C(F)(F)F)cc(-c3ccco3)nc12)N1CCc2ccccc2C1 | 14 | 82 | 0.9 | 1 | 96
CN(C)CCOC(C)(c1ccccc1)c1ccccn1 (stereo not given) | -5 | 101 | 1.1 | 1.1 | 91
N#C/C(=C\c1ccc(Sc2ccccc2)o1)c1nc2ccccc2[nH]1 | 18 | 91 | 0.9 | 1 | 89
COc1ccc(S(=O)(=O)Cc2ccc(C(=O)N3CCN(C(=O)c4ccco4)CC3)o2)cc1 | -4 | 100 | 0.9 | 0.9 | 91
COc1cc(NC(=O)c2cc(OC)c(OC)c(OC)c2)c(OC)cc1NC(=O)CN1CCCCC1 | 9 | 76 | 0.9 | 1 | 79
CCOC(=O)CSc1nc2c(sc3ccccc32)c(=O)n1CCCN1CCOCC1 | 100* | 68 | 0.8 | 0.8 | 79
CC(C)(C)N=C1NC(=NC(C)(C)C)c2ccccc21 | 66* | 49 | 0.9 | 0.9 | 59
COc1cc(/C=N/NC(=O)C(Cc2c[nH]c3ccccc23)NC(=O)OCC(C)C)cc([N+](=O)[O-])c1OCc1ccccc1 (stereo not given) | 91* | . | 0.9 | 0.5 | .
CCOC(=O)C1CCN(CC(O)COc2ccc(C(C)(C)CC)cc2)CC1 (stereo not given) | 97* | 60 | 1.1 | 1 | 59
N=c1n(CCO)c2ccccc2n1Cc1ccccc1Cl | 6 | 80 | 0.8 | 0.9 | 76
COc1ccc(NS(=O)(=O)c2cc(NC(=O)CNC(=O)c3cccc(OC)c3)ccc2C)cc1 | 61* | 72 | 0.8 | 0.8 | 77
C=CC[n+]1c(-c2ccc(Cl)cc2Cl)csc1Nc1ccc(NC(C)=O)cc1 | 53* | . | 1 | 1 | .
CC1(c2ccccn2)Nc2ccccc2-c2nc3ccccc3n21 (stereo not given) | 53* | 69 | 0.9 | 0.9 | 71

High-throughput results (PubChem BioAssay)
